These results are taken from ChEMBL document CHEMBL1134584 (J Med Chem, 2001).

In assay [1] the target is T1, Somatostatin receptor type 3 (Homo sapiens, UniProt P32745). The experiment in a line: Inhibition of [125 I -Tyr]SRIF-14 binding to membranes isolated from CHO-K1 cells expressing cloned human SRIF receptor (sst-3) subtype. The class given is cell membranes.
In assay [2] the target is T1, Somatostatin receptor type 3. The experiment in a line: Inhibitory concentration required to inhibit SRIF-14 induced reduction of cAMP in CHO-K1 cells expressing the human sst3 receptor. The class given is functional, cell-based.
Assay [3] has as its target T2, Somatostatin receptor type 2 (Homo sapiens, UniProt P30874). The experiment in a line: Inhibition of [125 I -Tyr]SRIF-14 binding to membranes isolated from CHO-K1 cells expressing each of the cloned human SRIF receptor (sst-2) subtypes. The format is cell membranes. Put shortly:
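Stable CHO-K1 clones transfected with human receptor cDNA in pCMV5. Membranes prepared from these cells, 10-20 µg protein/well, incubated with 0.05-0.1 nM [125I-Tyr11]SRIF-14 in 50 mM HEPES pH 7.4, 0.2% BSA, 5 mM MgCl2 plus protease inhibitors, 50-90 min at 37 °C depending on subtype. GF/C filtration, then counting. Nonspecific binding defined with 0.1 µM SRIF-14. Ki obtained by nonlinear regression.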

Assay [4] concerns the target T2, Somatostatin receptor type 2. The experiment in a line: Inhibition of [125 I -Tyr]SRIF-14 binding to membranes isolated from CHO-K1 cells expressing cloned human SRIF receptor (sst-2) subtype. The class given is cell membranes.
Assay [5] deals with Somatostatin receptor type 4 (Homo sapiens, UniProt P31391). The experiment in a line: Inhibition of [125 I -Tyr]SRIF-14 binding to membranes isolated from CHO-K1 cells expressing cloned human SRIF receptor (sst-4) subtype. The class given is cell membranes.
Somatostatin receptor type 4, sequence (P31391 whole entry): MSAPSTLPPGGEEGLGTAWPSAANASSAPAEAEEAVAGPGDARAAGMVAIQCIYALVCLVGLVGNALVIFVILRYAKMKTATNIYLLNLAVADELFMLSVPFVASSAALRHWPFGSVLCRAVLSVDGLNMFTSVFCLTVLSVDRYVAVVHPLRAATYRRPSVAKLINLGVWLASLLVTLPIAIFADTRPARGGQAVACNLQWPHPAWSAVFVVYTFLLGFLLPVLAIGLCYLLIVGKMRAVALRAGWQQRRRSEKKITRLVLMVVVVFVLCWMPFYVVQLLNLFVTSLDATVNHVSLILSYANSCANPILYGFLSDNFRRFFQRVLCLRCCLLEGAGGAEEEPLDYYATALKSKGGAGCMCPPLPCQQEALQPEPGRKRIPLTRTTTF
Assay [6] concerns the target Somatostatin receptor type 1 (Homo sapiens, UniProt P30872). The experiment in a line: Inhibition of [125 I -Tyr]SRIF-14 binding to membranes isolated from CHO-K1 cells expressing cloned human SRIF receptor (sst-1) subtype. The class given is cell membranes.
The target of assay [7] is Somatostatin receptor type 5 (Homo sapiens, UniProt P35346). The experiment in a line: Inhibition of [125 I -Tyr]SRIF-14 binding to membranes isolated from CHO-K1 cells expressing cloned human SRIF receptor (sst-5) subtype. The class given is cell membranes.
Somatostatin receptor type 5, sequence (P35346 whole entry): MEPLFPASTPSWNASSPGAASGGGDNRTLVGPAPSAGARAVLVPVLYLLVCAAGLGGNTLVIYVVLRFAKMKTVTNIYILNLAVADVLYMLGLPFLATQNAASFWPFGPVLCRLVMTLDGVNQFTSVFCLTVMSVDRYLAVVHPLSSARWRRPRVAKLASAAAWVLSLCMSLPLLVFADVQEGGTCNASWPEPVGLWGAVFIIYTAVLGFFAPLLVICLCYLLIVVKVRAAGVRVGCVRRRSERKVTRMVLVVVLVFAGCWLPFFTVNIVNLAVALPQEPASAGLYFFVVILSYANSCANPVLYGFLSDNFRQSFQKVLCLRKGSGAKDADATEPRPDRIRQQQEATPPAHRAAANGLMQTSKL

By Ki is commonly meant the dissociation constant of the complex between target and ligand, obtained from inhibition or displacement. For orientation: IC50 means the concentration that inhibits the measured activity by half.

The structures appear in SMILES notation.

T1 sequence (P32745 whole entry): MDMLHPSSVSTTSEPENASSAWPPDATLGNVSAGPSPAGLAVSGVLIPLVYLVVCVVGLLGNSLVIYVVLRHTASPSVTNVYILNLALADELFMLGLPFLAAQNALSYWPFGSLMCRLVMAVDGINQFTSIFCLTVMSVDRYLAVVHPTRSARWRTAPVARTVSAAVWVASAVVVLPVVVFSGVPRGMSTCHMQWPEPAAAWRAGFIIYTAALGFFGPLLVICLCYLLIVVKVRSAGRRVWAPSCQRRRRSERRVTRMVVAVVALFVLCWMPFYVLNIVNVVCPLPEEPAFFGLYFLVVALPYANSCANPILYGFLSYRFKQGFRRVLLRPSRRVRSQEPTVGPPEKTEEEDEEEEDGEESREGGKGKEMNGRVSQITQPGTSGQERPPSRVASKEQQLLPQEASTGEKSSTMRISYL
Somatostatin receptor type 1, sequence (P30872 whole entry): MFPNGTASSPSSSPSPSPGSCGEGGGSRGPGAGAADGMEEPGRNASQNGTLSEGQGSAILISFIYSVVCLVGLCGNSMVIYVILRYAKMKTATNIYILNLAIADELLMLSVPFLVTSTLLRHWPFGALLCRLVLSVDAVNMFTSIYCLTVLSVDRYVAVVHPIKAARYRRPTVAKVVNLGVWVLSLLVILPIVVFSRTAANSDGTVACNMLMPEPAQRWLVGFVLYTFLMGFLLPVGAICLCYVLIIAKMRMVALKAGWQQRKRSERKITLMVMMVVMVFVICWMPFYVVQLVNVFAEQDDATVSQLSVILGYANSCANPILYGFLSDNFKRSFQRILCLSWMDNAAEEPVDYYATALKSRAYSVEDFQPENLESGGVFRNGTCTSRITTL
T2 sequence (P30874 whole entry): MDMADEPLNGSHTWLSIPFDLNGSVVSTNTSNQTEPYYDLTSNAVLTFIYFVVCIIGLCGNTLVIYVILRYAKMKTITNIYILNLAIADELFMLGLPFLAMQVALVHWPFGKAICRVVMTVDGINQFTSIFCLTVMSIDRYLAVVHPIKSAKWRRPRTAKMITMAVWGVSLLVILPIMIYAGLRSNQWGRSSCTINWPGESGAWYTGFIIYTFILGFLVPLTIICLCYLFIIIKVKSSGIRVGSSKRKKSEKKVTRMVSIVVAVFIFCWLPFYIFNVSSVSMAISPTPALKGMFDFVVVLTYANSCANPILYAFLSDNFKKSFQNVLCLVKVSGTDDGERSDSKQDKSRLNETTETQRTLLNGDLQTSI

In assay [1], `CCCCCC1(CCCCC)NC(c2nc(-c3ccccc3)c[nH]2)Cc2c1[nH]c1ccc(C)cc21` (centres undefined) displayed a Ki of 6.9 nM. For the same compound, in assay [2], the concentration for half-maximal inhibition (IC50) came to 450 nM.
In assay [1], `CCCCC1(CCCC)N[C@H](c2nc(-c3ccccc3)c[nH]2)Cc2c1[nH]c1ccccc21` [listing 1 of 2 here] gave a Ki of 0.79 nM.
On the same count and under the same terms, the result for `O=[N+]([O-])c1ccccc1C1N[C@H](c2nc(-c3ccccc3)c[nH]2)Cc2c1[nH]c1ccccc21` (some centres undefined) reads 200 nM.
Same read-out and setting: the result for `c1ccc(-c2c[nH]c(-c3cc4c([nH]c5ccccc54)c(C4CCCCC4)n3)n2)cc1` reads 750 nM.
In assay [3], `C[C@@H](c1c[nH]c2ccccc12)[C@@H](NC(=O)N1CCC(n2c(=O)[nH]c3ccccc32)CC1)C(=O)N[C@@H](CCCCN)C(=O)OC(C)(C)C` had a Ki of 0.01 nM.
In turn, `CC(=O)N1CCC2(CC1)N[C@@H](c1nc(-c3ccccc3)c[nH]1)Cc1c2[nH]c2ccccc12` registered an inhibitory constant (Ki) in assay [1] of 71 nM.
As to `CC1(C2CCCCC2)N[C@H](c2nc(-c3ccccc3)c[nH]2)Cc2c1[nH]c1ccccc21` (some centres undefined), the Ki in assay [4] is more than 10 µM; in assay [5], more than 10 µM; in assay [6], 4.4 µM; in assay [1], 0.9 nM; in assay [7] it was more than 10 µM. Moreover, in assay [2], inhibition was half-maximal at 5.4 nM (IC50).
For `CCCCC1(CCCC)N[C@@H](c2nc(-c3ccccc3)cs2)Cc2c1[nH]c1ccccc21`, the Ki in assay [1] was determined as 3800 nM.
On the same count and under the same terms, the result for `CCCCC1(CCCC)N[C@@H](c2nc(-c3ccccc3)c[nH]2)Cc2c1sc1ccccc21` reads 430 nM.
For the compound `CCCCCC1(CCCCC)N[C@H](c2nc(-c3ccccc3)c[nH]2)Cc2c1[nH]c1ccccc21`, the inhibition constant (Ki) in assay [4] is more than 10 µM; in assay [5] it was more than 10 µM; in assay [6], more than 10 µM; in assay [1], 0.92 nM; in assay [7] it was more than 10 µM. In addition, the 50% inhibitory concentration (IC50) in assay [2] came out at 0.84 nM.
In the case of `CCC1(CC)N[C@H](c2nc(-c3ccccc3)c[nH]2)Cc2c1[nH]c1ccccc21`, affinity in assay [1] was put at a Ki of 11 nM. That is a double-digit nanomolar value.
`COc1ccc(C2N[C@H](c3nc(-c4ccccc4)c[nH]3)Cc3c2[nH]c2ccccc32)cc1` (some centres undefined) showed an inhibition constant Ki in assay [1] of 60 nM.
In turn, `CCCCCC1N[C@H](c2nc(-c3ccccc3)c[nH]2)Cc2c1[nH]c1ccccc21` (some centres undefined) displayed a Ki in assay [1] of 11 nM. Against the preceding compound, the Ki is about 5.5-fold lower.
For `c1ccc(-c2c[nH]c([C@@H]3Cc4c([nH]c5ccccc45)C4(N3)C3CC5CC(C3)CC4C5)n2)cc1` (some centres undefined), in assay [1], the affinity, expressed as Ki, was 84 nM.
On to `c1ccc(-c2c[nH]c(C3Cc4c([nH]c5ccccc45)C(C4CCCCC4)N3)n2)cc1` (centres undefined), for which the inhibition constant (Ki) was more than 10 µM in assay [4], more than 10 µM in assay [5], 1.8 µM in assay [6] and more than 10 µM in assay [7].
For the compound `CCCCC1(CCCC)N[C@@H](c2nc(-c3ccccc3)c[nH]2)Cc2c1[nH]c1ccccc21`, the Ki in assay [4] is more than 10 µM; in assay [5] it was 7.1 µM; in assay [6], 3.7 µM; in assay [1], 0.64 nM; in assay [7], 2.2 µM. Also, the half-maximal inhibitory concentration (IC50) in assay [2] turned out to be 2.7 nM.
The compound `CCCCC1(CCCC)N[C@H](c2nc(-c3ccccc3)c(-c3ccccc3)[nH]2)Cc2c1[nH]c1ccccc21` came in with a Ki in assay [1] of 5500 nM.
`CN(C)c1ccc(C2N[C@H](c3nc(-c4ccccc4)c[nH]3)Cc3c2[nH]c2ccccc32)cc1` (some centres undefined) showed a Ki in assay [1] of 33 nM. This Ki lies about 170-fold lower than the previous one.
For `CCCCC1(CCCC)NC(c2nc(-c3ccccc3)c[nH]2)Cc2c1[nH]c1ccc(Cl)cc21` (centres undefined), in assay [1], the Ki came to 3.4 nM. In addition, in assay [2], half-maximal inhibition (IC50) required 43 nM.
For `CCCCC1(CCCC)NC(c2nc(-c3ccccc3)c[nH]2)Cc2c1[nH]c1ccc(OCc3ccccc3)cc21` (centres undefined), the Ki in assay [1] turned out to be 17 nM.
For `c1ccc(-c2c[nH]c([C@@H]3Cc4c([nH]c5ccccc45)C(c4ccncc4)N3)n2)cc1` (some centres undefined), in assay [1], the Ki came out at 320 nM.
Regarding `CCCCCCC1(CCCCCC)N[C@H](c2nc(-c3ccccc3)c[nH]2)Cc2c1[nH]c1ccccc21`, the affinity in assay [1] corresponds to a Ki of 28 nM.
Consider `CCCCC1(CCCC)N[C@H](c2nc(-c3ccccc3)c[nH]2)Cc2c1[nH]c1ccccc21` [listing 2 of 2 here], for which the inhibitory constant (Ki) in assay [4] is more than 10 µM; in assay [5], 9.8 µM; in assay [6] it was more than 10 µM; in assay [1] it was 3.4 nM; in assay [7], 3.7 µM. The compound also had an IC50 in assay [2] of 6.8 nM.
As for `c1ccc(-c2c[nH]c([C@@H]3Cc4c([nH]c5ccccc45)C4(Cc5ccccc5C4)N3)n2)cc1`, affinity in assay [1] was put at a Ki of 13 nM.
